In ChEMBL document CHEMBL4038284, “Synthesis of novel quinoline-based 4,5-dihydro-1H-pyrazoles as potential anticancer, antifungal, antibacterial and antiprotozoal agents” (Eur J Med Chem, 2017):
Activity calls are given as the source filed them. No cut-off for these calls is given here.

How the values were obtained:
NCI-H460 [1] = experiment: Growth inhibition of human NCI-H460 cells at 10 uM incubated for 48 hrs by sulforhodamine B assay; format: functional, cell-based
Procedure, shortened: (§1)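 NCI 60-line panel, single 10 μM dose. Cells were grown in RPMI-1640 with 5% FBS and 2 mM L-glutamine and pre-incubated 24 h before compound addition (DMSO stock). Exposure was 48 h at 37 °C, 5% CO2. Cells were fixed with cold TCA (10% final), stained with 0.4% SRB, bound dye dissolved in 10 mM Tris base, A515 read. Growth was taken relative to time-zero and untreated control plates.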

OVCAR-5 [2] = experiment: Growth inhibition of human OVCAR5 cells at 10 uM incubated for 48 hrs by sulforhodamine B assay; format: functional, cell-based; procedure, shortened: as §1
CCRF-CEM = experiment: Growth inhibition of human CCRF-CEM cells incubated for 48 hrs by sulforhodamine B assay; format: functional
Procedure, shortened: (§2)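 NCI 60-line screen. Cells in RPMI-1640 with 5% FBS and 2 mM L-glutamine, preincubated 24 h, then time-zero plates TCA-fixed. Compounds from DMSO stocks given at five final concentrations (100, 10, 1.0, 0.1, 0.01 µM) for 48 h at 37 °C, 5% CO2. Cells fixed with 10% TCA, SRB-stained, read at 515 nm. GI50 is the concentration giving 50% lower net protein increase versus control.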

K562 = experiment: Growth inhibition of human K562 cells incubated for 48 hrs by sulforhodamine B assay; format: functional; details: K562, 48 h; procedure, shortened: as §2
SR = experiment: Growth inhibition of human SR cells incubated for 48 hrs by sulforhodamine B assay; format: functional; procedure, shortened: as §2
A549 = experiment: Growth inhibition of human A549/ATCC cells incubated for 48 hrs by sulforhodamine B assay; format: functional; details: A549, 48 h; procedure, shortened: as §2
HOP-62 = experiment: Growth inhibition of human HOP62 cells incubated for 48 hrs by sulforhodamine B assay; format: functional; details: HOP-62, 48 h
Procedure, shortened: (§3)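 NCI five-dose SRB assay (100, 10, 1.0, 0.1, 0.01 µM) with 48 h exposure in RPMI-1640 with 5% FBS and 2 mM L-glutamine. Cells fixed with TCA and stained with SRB, read at 515 nm. GI50 is the concentration where [(Ti−Tz)/(C−Tz)]×100 = 50.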

NCI-H460 [3] = experiment: Growth inhibition of human NCI-H460 cells incubated for 48 hrs by sulforhodamine B assay; format: functional; details: NCI-H460, 48 h
Procedure, shortened: (§4)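 Five-dose NCI SRB assay at 100, 10, 1.0, 0.1 and 0.01 μM for 48 h at 37 °C, 5% CO2. Medium was RPMI-1640 with 5% FBS and 2 mM glutamine. Time-zero plates were TCA-fixed at compound addition, A515 read after SRB staining. GI50 was solved from [(Ti−Tz)/(C−Tz)]×100 = 50. Values beyond the tested range are given as > or <.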

NCI-H522 = experiment: Growth inhibition of human NCI-H522 cells incubated for 48 hrs by sulforhodamine B assay; format: functional; details: NCI-H522, 48 h; procedure, shortened: as §2
HCC 2998 = experiment: Growth inhibition of human HCC2998 cells incubated for 48 hrs by sulforhodamine B assay; format: functional; details: HCC 2998, 48 h; procedure, shortened: as §2
KM12 = experiment: Growth inhibition of human KM12 cells incubated for 48 hrs by sulforhodamine B assay; format: functional; details: KM12, 48 h; procedure, shortened: as §4
SF-539 = experiment: Growth inhibition of human SF539 cells incubated for 48 hrs by sulforhodamine B assay; format: functional; details: SF-539, 48 h
Procedure, shortened: (§5)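 NCI-60 panel cells grown in RPMI-1640 with 5% FBS and 2 mM L-glutamine, preincubated 24 h at 37 °C/5% CO2. Time-zero plates were TCA-fixed at compound addition. DMSO stocks were diluted in medium and tested at five final concentrations (100, 10, 1.0, 0.1, 0.01 µM) for 48 h. Cells were TCA-fixed, stained with SRB and read at 515 nm. GI50 = 50% lower net protein increase versus control.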

SNB-75 = experiment: Growth inhibition of human SNB75 cells incubated for 48 hrs by sulforhodamine B assay; format: functional; details: SNB-75, 48 h; procedure, shortened: as §2
LOX IMVI = experiment: Growth inhibition of human LOXIMVI cells incubated for 48 hrs by sulforhodamine B assay; format: functional; procedure, shortened: as §4
SK-MEL-5 = experiment: Growth inhibition of human SK-MEL-5 cells incubated for 48 hrs by sulforhodamine B assay; format: functional; details: SK-MEL-5, 48 h; procedure, shortened: as §2
UACC-257 = experiment: Growth inhibition of human UACC257 cells incubated for 48 hrs by sulforhodamine B assay; format: functional; details: UACC-257, 48 h; procedure, shortened: as §5
OVCAR-5 [4] = experiment: Growth inhibition of human OVCAR5 cells incubated for 48 hrs by sulforhodamine B assay; format: functional; details: OVCAR-5, 48 h; procedure, shortened: as §2
786-0 = experiment: Growth inhibition of human 786-0 cells incubated for 48 hrs by sulforhodamine B assay; format: functional; details: 786-0, 48 h; procedure, shortened: as §3
ACHN = experiment: Growth inhibition of human ACHN cells incubated for 48 hrs by sulforhodamine B assay; format: functional; procedure, shortened: as §2
RXF 393 = experiment: Growth inhibition of human RXF393 cells incubated for 48 hrs by sulforhodamine B assay; format: functional; details: RXF 393, 48 h; procedure, shortened: as §4
PC-3 = experiment: Growth inhibition of human PC3 cells incubated for 48 hrs by sulforhodamine B assay; format: functional; details: PC-3, 48 h; procedure, shortened: as §4
MDA-MB-231 = experiment: Growth inhibition of human MDA-MB-231 cells incubated for 48 hrs by sulforhodamine B assay; format: functional; details: MDA-MB-231, 48 h; procedure, shortened: as §4
T47D = experiment: Growth inhibition of human T47D cells incubated for 48 hrs by sulforhodamine B assay; format: functional; procedure, shortened: as §5
MDA-MB-468 = experiment: Growth inhibition of human MDA-MB-468 cells incubated for 48 hrs by sulforhodamine B assay; format: functional; details: MDA-MB-468, 48 h; procedure, shortened: as §4
Cryptococcus neoformans = experiment: Growth inhibition of Cryptococcus neoformans ATCC 32264 at 62.5 ug/ml incubated for 48 hrs under dark condition by broth microdilution method relative to control; format: functional; details: ATCC 32264, 48 h, read-out: GI
Procedure, shortened: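 CLSI M27-A3 broth microdilution in RPMI-1640, DMSO ≤1%. Inoculum 1-5 × 10^3 CFU/mL. Incubated 48 h at 30 °C, dark. % inhibition = 100 − (OD405 test − sterility control)/(OD405 growth control − sterility control), with growth and sterility control wells. Triplicate.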

Staphylococcus aureus = experiment: Antibacterial activity against methicillin-sensitive Staphylococcus aureus ATCC 25923 after 24 hrs by resazurin dye based microdilution assay; format: functional; details: ATCC 25923, 24 h
Procedure, shortened: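 MIC taken as the lowest concentration giving visible inhibition and/or by resazurin (1 mg/mL). Gentamicin was the control. Run in duplicate, repeated at least three times.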

[5] = read-out: LC50 (the source's name)

Question: With O=CN1N=C(c2ccc(Cl)cc2)CC1c1cccc(Nc2ccnc3cc(Cl)ccc23)c1 (stereo not drawn) as the molecule, how does the “growth inhibition (GI)” value (NCI-H460 [1]) read?
Answer: Active

Question: And the “growth inhibition (GI)” value (OVCAR-5 [2])?
Answer: Active

Question: And the GI50 (CCRF-CEM)?
Answer: 1420 nM

Question: What about the CC50 (CCRF-CEM; [5]) of the same molecule?
Answer: > 100000 nM

Question: And the GI50 (K562)?
Answer: 390 nM

Question: And the CC50 (K562; [5])?
Answer: > 100000 nM

Question: What about the GI50 (SR) of the same molecule?
Answer: 400 nM

Question: What about the CC50 (SR; [5]) of the same molecule?
Answer: > 100000 nM

Question: And the GI50 (A549)?
Answer: 2030 nM

Question: And the LC50 (concentration giving 50% net cell kill) (A549)?
Answer: > 100000 nM

Question: What about the GI50 (HOP-62) of the same molecule?
Answer: 1210 nM

Question: And the CC50 (HOP-62; [5])?
Answer: 70000 nM

Question: What about the GI50 (NCI-H460 [3]) of the same molecule?
Answer: 1860 nM

Question: What about the CC50 (NCI-H460 [3]; [5]) of the same molecule?
Answer: > 100000 nM

Question: What about the GI50 (NCI-H522) of the same molecule?
Answer: 1120 nM

Question: And the CC50 (NCI-H522; [5])?
Answer: 66700 nM

Question: What about the GI50 (HCC 2998) of the same molecule?
Answer: 3120 nM

Question: And the CC50 (HCC 2998; [5])?
Answer: > 100000 nM

Question: And the GI50 (KM12)?
Answer: 1220 nM

Question: And the CC50 (KM12; [5])?
Answer: > 100000 nM

Question: And the GI50 (SF-539)?
Answer: 1690 nM

Question: And the CC50 (SF-539; [5])?
Answer: 35100 nM

Question: What about the GI50 (SNB-75) of the same molecule?
Answer: 1700 nM

Question: And the CC50 (SNB-75; [5])?
Answer: > 100000 nM

Question: And the GI50 (LOX IMVI)?
Answer: 1290 nM

Question: What about the CC50 (LOX IMVI; [5]) of the same molecule?
Answer: 9050 nM

Question: And the GI50 (SK-MEL-5)?
Answer: 540 nM

Question: And the CC50 (SK-MEL-5; [5])?
Answer: 5050 nM

Question: What about the GI50 (UACC-257) of the same molecule?
Answer: 1470 nM

Question: And the CC50 (UACC-257; [5])?
Answer: > 100000 nM

Question: What about the GI50 (OVCAR-5 [4]) of the same molecule?
Answer: 9420 nM

Question: What about the CC50 (OVCAR-5 [4]; [5]) of the same molecule?
Answer: > 100000 nM

Question: And the GI50 (786-0)?
Answer: 2960 nM

Question: And the LC50 (786-0)?
Answer: 62700 nM

Question: And the GI50 (ACHN)?
Answer: 2640 nM

Question: And the CC50 (ACHN; [5])?
Answer: > 100000 nM

Question: And the GI50 (RXF 393)?
Answer: 1400 nM

Question: And the CC50 (RXF 393; [5])?
Answer: > 100000 nM

Question: What about the GI50 (PC-3) of the same molecule?
Answer: 1690 nM

Question: What about the CC50 (PC-3; [5]) of the same molecule?
Answer: > 100000 nM

Question: What about the GI50 (MDA-MB-231) of the same molecule?
Answer: 2740 nM

Question: And the CC50 (MDA-MB-231; [5])?
Answer: > 100000 nM

Question: And the GI50 (T47D)?
Answer: 820 nM

Question: And the CC50 (T47D; [5])?
Answer: > 100000 nM

Question: And the GI50 (MDA-MB-468)?
Answer: 280 nM

Question: And the CC50 (MDA-MB-468; [5])?
Answer: > 100000 nM

Question: And the inhibition of growth at 62.5 µg/mL (Cryptococcus neoformans)?
Answer: 59.7%

Question: What about the MIC (Staphylococcus aureus) of the same molecule?
Answer: > 1000 µg/mL
